What was measured:
Rattus norvegicus [1] = assay: The compound was tested in vivo for inhibition of Cholesterol Biosynthesis from [14C]- acetate in rat after peroral administration.; format: functional; conditions: po
Homo sapiens = species on record: Homo sapiens; assay: The compound was tested for inhibition of Cholesterol synthesis from [14C]- Acetate in human skin fibroblasts; format: functional
Procedure, shortened: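 Human skin fibroblasts (passage 7-27) were plated at 5 × 10^5 cells/well and cultured 18 h. Sterol synthesis was induced by 24 h in serum-free MEM with 1.0% fatty acid-free BSA. Cells were preincubated with compound for 30 min (DMSO ≤1.0%), then given sodium [1-14C]acetate at 2.0 µCi/mL for 4 h. Label in the extracted cholesterol peak was compared with controls. I50 from composite curves of ≥2 experiments.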

Rattus norvegicus [2] = species on record: Rattus norvegicus; assay: The compound was tested for inhibition of Cholesterol synthesis from [14C]- Acetate in hepatocytes of rats.; format: functional; conditions: Hepatocyte
Procedure, shortened: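 Rat hepatocytes were freshly isolated by collagenase perfusion, 70-90% viable. Cells were suspended at 5 × 10^6 per 2.0 mL in Tris pH 7.4 incubation medium with cofactors; DMSO was ≤1.0% final. Incubation was with [14C]acetate (2 µCi/mL) for 2.0 h at 37 °C. Lipids were extracted by Bligh-Dyer and the percent of label in the cholesterol peak was compared with controls. I50 from composite curves of two or more studies.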

[3] = target: T1, 3-hydroxy-3-methylglutaryl-coenzyme A reductase (Rattus norvegicus, UniProt P51639); assay: In vitro for inhibition of rat HMG-CoA reductase.; conditions: read-out: I50
T1 sequence (P51639 whole entry): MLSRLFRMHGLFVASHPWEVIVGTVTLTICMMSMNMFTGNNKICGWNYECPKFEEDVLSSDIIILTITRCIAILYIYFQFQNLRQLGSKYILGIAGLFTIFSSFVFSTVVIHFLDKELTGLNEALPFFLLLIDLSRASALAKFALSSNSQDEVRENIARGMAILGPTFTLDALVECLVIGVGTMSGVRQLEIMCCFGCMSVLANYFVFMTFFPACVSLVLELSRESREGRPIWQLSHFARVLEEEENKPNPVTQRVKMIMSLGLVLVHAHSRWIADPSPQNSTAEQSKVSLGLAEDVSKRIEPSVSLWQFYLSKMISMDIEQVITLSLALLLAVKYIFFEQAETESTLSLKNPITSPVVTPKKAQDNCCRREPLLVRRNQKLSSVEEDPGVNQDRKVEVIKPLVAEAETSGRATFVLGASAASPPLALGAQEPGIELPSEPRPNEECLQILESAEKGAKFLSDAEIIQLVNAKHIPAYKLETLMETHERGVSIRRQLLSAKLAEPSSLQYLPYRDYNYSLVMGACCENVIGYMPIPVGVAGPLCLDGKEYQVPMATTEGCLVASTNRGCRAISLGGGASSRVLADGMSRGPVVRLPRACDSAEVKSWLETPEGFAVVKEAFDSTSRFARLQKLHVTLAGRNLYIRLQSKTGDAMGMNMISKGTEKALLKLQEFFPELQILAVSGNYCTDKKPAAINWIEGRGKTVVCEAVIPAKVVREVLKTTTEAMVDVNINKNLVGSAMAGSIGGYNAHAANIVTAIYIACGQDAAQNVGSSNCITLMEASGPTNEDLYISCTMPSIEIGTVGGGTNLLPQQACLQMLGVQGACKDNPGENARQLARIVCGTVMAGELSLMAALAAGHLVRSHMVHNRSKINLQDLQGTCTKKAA
Procedure, shortened: (§1)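 Enzyme source: hepatic microsomes from cholestyramine-fed Sprague-Dawley rats. Final assay conditions: 0.04 M potassium phosphate pH 7.2, KCl, sucrose, EDTA, 10 mM DTT, 1% DMSO, 50-200 µg microsomal protein. Microsomes were preincubated with 2.7 mM NADPH for 15 min at 37 °C, then with compound for 15 min. 100 µM 14C-[D,L]-HMG-CoA was then added for 20 min at 37 °C. Read-out: 14C-mevalonate, corrected by 3H-mevalonate recovery. I50 taken from composite dose-response regressions, 2-5 experiments.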

[4] = It is the ratio of I50 fibroblasts to that of I50 hepatocytes.; format: functional, Hepatocyte
Procedure, shortened: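 Selectivity is the ratio of I50 in human skin fibroblasts to I50 in freshly isolated rat hepatocytes. Each I50 came from [14C]acetate incorporation into cholesterol, measured as percent inhibition versus controls from composite dose-response data.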

[5] = target: T1, 3-hydroxy-3-methylglutaryl-coenzyme A reductase; assay: The compound was tested in vitro for inhibition of rat hepatic HMG-CoA reductase.; format: functional; conditions: read-out: I50; procedure, shortened: as §1
Rattus norvegicus [6] = assay: The compound was tested in vivo for inhibition of Cholesterol Biosynthesis from [14C]- acetate in rat after intravenous administration.; format: functional
Procedure, shortened: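 Male Sprague-Dawley rats (200-300 g) were kept on a reverse light cycle. Salt forms were given iv into the tail vein in saline, 5 min before ip sodium [1-14C]acetate (25 µCi/100 g), dosed 2 h before mid-dark. Blood was taken 2 h after mid-dark. Read-out: 14C nonsaponifiable plasma lipid per mL versus controls, 4-5 rats/group. ED50 from log dose regressions, mean of ≥2 experiments.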

Row | SMILES | ED50 (Rattus norvegicus [1]) [mg/kg] | IC50 [3] [nM] | IC50 [5] [nM] | further results
1 | CCc1c(-c2ccccc2)nc(C(C)C)c(C#CP(=O)([O-])C[C@H](O)CC(=O)[O-])c1-c1ccc(F)cc1.[Na+].[Na+] | 4.5 | 5.6 |  | IC50 (Homo sapiens; read-out: I 50): 6750 nM; IC50 (Rattus norvegicus [2]; read-out: I 50): 519 nM; Selectivity [4]: 13
2 | Cc1c(-c2ccccc2)nc(C(C)C)c(COP(=O)(O)C[C@H](O)CC(=O)O)c1-c1ccc(F)cc1 |  |  | 5.1 | 
3 | CC(C)c1nc(-c2ccccc2)cc(-c2ccc(F)cc2)c1COP(=O)(O)C[C@H](O)CC(=O)O |  |  | 12.7 | 
4 | CCc1c(-c2ccccc2)nc(C(C)C)c(COP(=O)(O)C[C@H](O)CC(=O)O)c1-c1ccc(F)cc1 |  |  | 2.5 | 
5 | CC(C)c1nc(C(C)(C)C)cc(-c2ccc(F)cc2)c1COP(=O)(O)C[C@H](O)CC(=O)O |  |  | 1.4 | 
6 | CC(C)c1nc(C(C)(C)C)cc(-c2ccc(F)cc2)c1C#CP(=O)([O-])C[C@H](O)CC(=O)[O-].[Na+].[Na+] | 3.5 | 6.1 |  | IC50 (Homo sapiens; read-out: I 50): 2400 nM; IC50 (Rattus norvegicus [2]; read-out: I 50): 556 nM; Selectivity [4]: 4.3; ED50 (Rattus norvegicus [6]): 0.7 mg/kg
7 | Cc1c(-c2ccccc2)nc(C(C)C)c(C#CP(=O)([O-])C[C@H](O)CC(=O)[O-])c1-c1ccc(F)cc1.[Li+].[Li+] | 3.1 | 4.5 |  | IC50 (Homo sapiens; read-out: I 50): 11300 nM; IC50 (Rattus norvegicus [2]; read-out: I 50): 81 nM; Selectivity [4]: 140; ED50 (Rattus norvegicus [6]): 0.13 mg/kg
8 | CC[C@H](C)C(=O)O[C@H]1C[C@H](O)C=C2C=C[C@H](C)[C@H](CC[C@@H](O)C[C@@H](O)CC(=O)[O-])[C@H]21.[Na+] [PRAVASTATIN SODIUM] | 0.75 |  | 24 | Selectivity [4]: 31; ED50 (Rattus norvegicus [6]): 0.053 mg/kg
9 | CC[C@H](C)C(=O)O[C@@H]1C[C@@H](C)C=C2C=C[C@H](C)[C@H](CC[C@@H](O)C[C@H](O)CC(=O)[O-])C21.[Na+] (some centres not stated) | 0.4 |  |  | IC50 (Homo sapiens; read-out: I50): 18.8 nM; IC50 (Rattus norvegicus [2]; read-out: I50): 146 nM; ED50 (Rattus norvegicus [6]): 0.033 mg/kg
10 | CCc1c(-c2ccccc2)nc(C(C)C)c(/C=C/P(=O)([O-])C[C@H](O)CC(=O)[O-])c1-c1ccc(F)cc1.[Na+].[Na+] | > 10 | 0.55 |  | IC50 (Homo sapiens; read-out: I 50): 4700 nM; IC50 (Rattus norvegicus [2]; read-out: I 50): 241 nM; Selectivity [4]: 19.5; ED50 (Rattus norvegicus [6]): 0.2 mg/kg
11 | CCc1nc(-c2ccccc2)c(C)c(-c2ccc(F)cc2)c1COP(=O)(O)C[C@H](O)CC(=O)O |  |  | 19.4 | 
12 | Cc1nc(-c2ccccc2)c(C)c(-c2ccc(F)cc2)c1COP(=O)(O)C[C@H](O)CC(=O)O |  |  | 1300 | 
13 | CC(C)c1nc2c(c(-c3ccc(F)cc3)c1COP(=O)(O)C[C@H](O)CC(=O)O)CCCc1ccccc1-2 |  |  | 1.2 | 
14 | CC(C)c1nc(-c2ccccc2)cc(-c2ccc(F)cc2)c1/C=C/P(=O)([O-])C[C@H](O)CC(=O)[O-].[Li+].[Li+] | 21.4 | 1.9 |  | IC50 (Homo sapiens; read-out: I 50): 2000 nM; IC50 (Rattus norvegicus [2]; read-out: I 50): 77 nM; Selectivity [4]: 26; ED50 (Rattus norvegicus [6]): 0.22 mg/kg
15 | CC(C)c1cc(-c2ccc(F)cc2)c(C#CP(=O)(O)C[C@H](O)CC(=O)O)c(C(C)C)n1 |  | 80.9 |  | 
16 | CC(C)c1nc(C2CCCCC2)cc(-c2ccc(F)cc2)c1C#CP(=O)(O)C[C@H](O)CC(=O)O |  | 48.4 |  | 
17 | Cc1c(-c2ccccc2)nc(C(C)C)c(/C=C/P(=O)([O-])C[C@H](O)CC(=O)[O-])c1-c1ccc(F)cc1.[Na+].[Na+] | 0.46 | 1.2 |  | IC50 (Homo sapiens; read-out: I 50): 2000 nM; IC50 (Rattus norvegicus [2]; read-out: I 50): 260 nM; Selectivity [4]: 7.7; ED50 (Rattus norvegicus [6]): 0.1 mg/kg
18 | CC(C)c1nc(C(C)(C)C)cc(-c2ccc(F)cc2)c1CCP(=O)(O)C[C@H](O)CC(=O)O |  | 17.2 |  | 
19 | Cc1c(-c2ccccc2)nc(C2CC2)c(COP(=O)(O)C[C@H](O)CC(=O)O)c1-c1ccc(F)cc1 |  |  | 1.3 | 
20 | O=C(O)C[C@@H](O)CP(=O)(O)OCc1c(-c2ccc(F)cc2)cc(-c2ccccc2)nc1C1CC1 |  |  | 29 | 
21 | Cc1c(-c2ccccc2)nc(C2CC2)c(CCP(=O)(O)C[C@H](O)CC(=O)O)c1-c1ccc(F)cc1 |  | 9.2 |  | 
22 | CC(C)c1cc(-c2ccccc2)nc(-c2ccc(F)cc2)c1/C=C/P(=O)(O)C[C@H](O)CC(=O)O |  | 45.3 |  | 
23 | CC(C)c1nc2c(c(-c3ccc(F)cc3)c1CCP(=O)(O)C[C@H](O)CC(=O)O)CCCc1ccccc1-2 |  | 18.6 |  | 
24 | CC(C)c1nc(-c2ccccc2)cc(-c2ccc(F)cc2)c1C#CP(=O)([O-])C[C@H](O)CC(=O)[O-].[Li+].[Li+] | 3.9 | 62 |  | IC50 (Homo sapiens; read-out: I 50): 9300 nM; IC50 (Rattus norvegicus [2]; read-out: I 50): 197 nM; Selectivity [4]: 47; ED50 (Rattus norvegicus [6]): 0.47 mg/kg
25 | Cc1cc(F)ccc1-c1cc(-c2ccccc2)nc(C(C)C)c1/C=C/P(=O)(O)C[C@H](O)CC(=O)O |  | 3.9 |  | 
26 | O=C(O)C[C@@H](O)CP(=O)(O)C#Cc1c(-c2ccc(F)cc2)cc(-c2ccccc2)nc1C1CC1 |  | 90.9 |  | 
27 | CC(C)c1nc(-c2ccccc2)cc(-c2ccc(F)cc2)c1CCP(=O)(O)C[C@H](O)CC(=O)O |  | 181 |  | 

From ChEMBL document CHEMBL1125205, “Phosphorus-containing inhibitors of HMG-CoA reductase. 2. Synthesis and biological activities of a series of substituted pyridines containing a hydroxyphosphinyl moiety” (J Med Chem, 1991)
